Neddylation inh: inhibitors of cullin neddylation, primary screen, biochemical, TR-FRET, uHTS, NAE and Ubc12. AID 651699, 2012. NEDD8-conjugating enzyme Ubc12 (Homo sapiens) + NEDD8-activating enzyme E1 regulatory …. inhibition, % at 25 µM. 360,000 compounds, 0.58% hits; in the data active means inhibition above about 36%
M18AAP inhibitor: PfM18AAP inhibitors, malaria aminopeptidase, primary screen, biochemical, QFRET, recombinant enzyme. 290,000 compounds, 1.2% hits. AID 1822, 2009. M18 aspartyl aminopeptidase (Plasmodium falciparum 3D7). H-Glu-NHMec fluorogenic cleavage. inhibition, % at 7.35 µM;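 active means inhibition above the campaign mean inhibition over all tested compounds plus 3 SD, cut at about 28% in these data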;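 further: 0% = plate median of test compound wells and 100% = 2 mM ZnCl2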
HKDC1 inhibitor: HKDC1 hexokinase inhibitors, primary screen, biochemical, fluorescence, uHTS; Q2TB90; recombinant HKDC1, G6PDH/diaphorase resazurin coupled fluorescence; inhibition, % at 20 µM; 340,000 compounds, 0.16% hits; AID 493160, 2011;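 active means inhibition above about 35% when tested at 20 µM, limit read from the data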;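 further: plate controls were DMSO wells with enzyme for no effect and DMSO wells lacking enzyme for full effect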
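Assay system: recombinant HKDC1 hexokinase; detection: coupled resazurin fluorescence, excitation 525 nm, emission 613 nm; benchmarks: DMSO-plus-enzyme-mix negative control, buffer-substituted positive control; compound dosing: single 20 µM dose; schedule: 90 min at room temperature in dark; also added: glucose plus 1 mM ATP as hexokinase substrates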
PfG6PD inh: PfG6PD enzyme inhibitors, primary screen, biochemical, fluorescence intensity, uHTS | glucose-6-phosphate dehydrogenase-6-phosphogluconolactonase (Plasmodium falciparum 3D7) | PfGluPho enzyme, NADPH resazurin-diaphorase fluorescence | 350,000 compounds, 0.78% hits | inhibition, % at 20 µM;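 active means inhibition reaching at least a set limit at 20 µM in the primary screen, cut at about 59% in these data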;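 further: 0% = DMSO wells with substrate and 100% = DMSO wells lacking glucose-6-phosphate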
PfGluPho conf: PfG6PD inhibitors, hit retest, confirmation, biochemical, fluorescence intensity, single concentration; shares compounds with PfG6PD inh; recombinant PfGluPho, NADPH-diaphorase-resazurin fluorescence; inhibition, % at 20 µM; 2,400 compounds, 34% hits;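 active means inhibition of at least 50% at 20 µM in any single replicate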;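 further: 0% = DMSO with substrate and 100% = DMSO lacking glucose-6-phosphate substrate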
Diaph ctr 10uM: diaphorase inhibitors and chemical oxidizers, confirmation, counter-screen for P. falciparum G6PD inhibitor project, biochemical, fluorescence intensity, 10 µM NADPH. shares compounds with PfG6PD inh. diaphorase-coupled resazurin reduction, NADPH 10 uM. inhibition, % at 20 µM. 820 compounds, 39% hits. AID 504862, 2011;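 active means average inhibition reaching 50% or more with the compound at 20 µM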;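 further: resorufin red fluorescence formed as diaphorase reduces resazurin using NADPH; 0% = DMSO with enzyme and 100% = DMSO without enzyme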
Diaphorase 30uM: diaphorase inhibitors and chemical oxidizers, confirmation, counter-screen for P. falciparum G6PD inhibitor project, biochemical, fluorescence intensity, 30 µM NADPH; shares compounds with PfG6PD inh; Diaphorase/resazurin coupled assay, resorufin fluorescence; inhibition, % at 20 µM; 820 compounds, 29% hits;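 active means inhibition averaging 50% or more, tested at 20 µM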;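 further: 0% = DMSO with enzyme and 100% = DMSO wells lacking diaphorase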
An asterisk follows results filed as active. Shown are actives, neighbours in structure and some others; about 2.2% of the full set was active somewhere.

For COc1ccc(/C=C/c2c(-c3ccc(OC)cc3)sc3cc(OC)c(OC)cc23)cc1 the results were Neddylation inh 35, HKDC1 inhibitor -6 and PfG6PD inh 17.
O=C(NNC(=O)c1ccc(F)cc1F)c1ccc2c(c1)OCO2 was read as Neddylation inh 16, M18AAP inhibitor 0, HKDC1 inhibitor -7 and PfG6PD inh 0.
For O=C(O)c1ccc(NC2=C/C(=N/S(=O)(=O)c3cccs3)c3ccccc3C2=O)cc1 the results were Neddylation inh -67, PfG6PD inh 106*, PfGluPho conf 101*, Diaph ctr 10uM 85* and Diaphorase 30uM 84*.
Screening Cc1ccccc1/C=N/NC(=O)c1ccc(-n2cnnn2)cc1 returned Neddylation inh 0, HKDC1 inhibitor -4 and PfG6PD inh 19.
Screening COc1ccc(OC)c(N=c2ssnc2Cl)c1 returned Neddylation inh 6, M18AAP inhibitor 19, HKDC1 inhibitor 3, PfG6PD inh 82* and PfGluPho conf 30.
CCCCNC(=O)C1C(c2ccc(OC)cc2)=Nc2ccccc2N1C(=O)Cc1cc(OC)cc(OC)c1 (stereo not given) was read as Neddylation inh 32.
Screening COc1ccccc1NS(=O)(=O)c1ccc(C(=O)Nc2ncccc2O)cc1 returned Neddylation inh -13, HKDC1 inhibitor 1 and PfG6PD inh 6.
Cc1ccc(C2CC(=O)N3CN(Cc4ccco4)CSC3=C2C#N)cc1 (stereo not given) was read as Neddylation inh -8, M18AAP inhibitor 31*, HKDC1 inhibitor 3 and PfG6PD inh 59.
Screening Cc1ccc(-c2c(C(=O)N/N=C/c3ccco3)nnn2-c2nonc2N)cc1 returned Neddylation inh -15, M18AAP inhibitor 7, HKDC1 inhibitor 2, PfG6PD inh 62* and PfGluPho conf 46.
O=[N+]([O-])c1ccc(Cl)c(S(=O)(=O)Nc2cccc(S(=O)(=O)NC3=NCCC3)c2)c1 was read as Neddylation inh -28, HKDC1 inhibitor 13, PfG6PD inh 67* and PfGluPho conf 42.
Screening N#Cc1cc([N+](=O)[O-])ccc1Oc1cccc(/C=N/NC(=O)c2cccc(Cl)c2)c1 returned Neddylation inh -15, M18AAP inhibitor 0, HKDC1 inhibitor 7, PfG6PD inh 119*, PfGluPho conf 62*, Diaph ctr 10uM 60* and Diaphorase 30uM 59*.
O=CNc1ccc2c3c(cccc13)-c1ccccc1-2 was read as HKDC1 inhibitor 26, PfG6PD inh 104* and PfGluPho conf 18.
For CCOc1ccc(CNc2ccc(N3CCCC3)cc2)cc1 the results were Neddylation inh 13, M18AAP inhibitor 14, HKDC1 inhibitor 19, PfG6PD inh 95*, PfGluPho conf 81*, Diaph ctr 10uM 27 and Diaphorase 30uM 14.
CCc1nnc(NC(=O)CSc2nc3[nH]ncc3c(=O)[nH]2)s1 was read as Neddylation inh 5, M18AAP inhibitor 31*, HKDC1 inhibitor -9 and PfG6PD inh -10.
For CC(=O)CSc1ccc(-c2nc3cc(C)c(C)cc3[nH]2)cn1 the results were Neddylation inh 26, M18AAP inhibitor -3, HKDC1 inhibitor -4, PfG6PD inh 67* and PfGluPho conf 20.
Cc1ccc(Cc2c(-c3ccc(Br)cc3)nc3ccc(Cl)cn23)cc1 was read as Neddylation inh -67.
Screening COC1c2ccccc2C(=O)N1Cc1ccc(F)cc1 (stereo not given) returned Neddylation inh 0, M18AAP inhibitor 0, HKDC1 inhibitor 2 and PfG6PD inh -17.
CC(/C=N/NC(=O)c1ccc(CN2c3cccc4cccc(c34)S2(=O)=O)cc1)c1ccccc1 (stereo not given) was read as M18AAP inhibitor -5, HKDC1 inhibitor -2 and PfG6PD inh 10.
For CC(=O)Nc1ccc(-c2cn3cc(C)ccc3n2)cc1 the results were M18AAP inhibitor -1, HKDC1 inhibitor -5 and PfG6PD inh 10.
`O=c1c2cc(F)ccc2sn1-c1ccc(F)cc1` gave Neddylation inh -19, HKDC1 inhibitor 8, PfG6PD inh 113*, PfGluPho conf 106*, Diaph ctr 10uM -12 and Diaphorase 30uM -13.
`Cc1nc(-c2coc3c(CN(C)C)c(O)ccc3c2=O)cs1` gave M18AAP inhibitor -18, HKDC1 inhibitor 10 and PfG6PD inh -6.
Screening Cc1n[nH]c(=O)c2c(NC(=O)CSc3nn(-c4ccccc4)c(=S)s3)oc(C)c12 returned Neddylation inh 5, HKDC1 inhibitor 4 and PfG6PD inh -17.
Screening CC(C)c1ccc(NC(=O)c2cccc(Br)c2)cc1 returned Neddylation inh -2, M18AAP inhibitor 0, HKDC1 inhibitor -4, PfG6PD inh 68* and PfGluPho conf 2.
Cc1ccc2occ(/C=N/NC(=O)c3ccc(O)cc3)c(=O)c2c1 was read as Neddylation inh 15, M18AAP inhibitor 9, HKDC1 inhibitor 5 and PfG6PD inh -3.
COc1ccc(NC(=O)Nc2cccc3c2O[C@H](CN(C)S(=O)(=O)c2c(C)noc2C)[C@@H](C)CN([C@H](C)CO)C3=O)cc1 was read as Neddylation inh 10, HKDC1 inhibitor -2 and PfG6PD inh 2.
`Cc1cc(Cl)ccc1N=c1ssnc1Cl` gave Neddylation inh -3, M18AAP inhibitor 7, HKDC1 inhibitor -37, PfG6PD inh 79* and PfGluPho conf 29.
For ClC(Cl)(c1nnnn1-c1ccccc1)c1nnnn1-c1ccccc1 the results were Neddylation inh 5, M18AAP inhibitor 12, HKDC1 inhibitor 8, PfG6PD inh 88*, PfGluPho conf 78*, Diaph ctr 10uM -8 and Diaphorase 30uM -6.
Cc1cc(C(=O)CSc2nnc(C3CC3)n2C2CC2)c(C)n1C(C)C was read as Neddylation inh 3, HKDC1 inhibitor 2, PfG6PD inh 43 and PfGluPho conf 19.
O=C(Nc1ccccc1)c1cc2ccccc2s1 was read as Neddylation inh -50, HKDC1 inhibitor -2, PfG6PD inh 71* and PfGluPho conf 15.

Screening results (PubChem BioAssay)
